Assay outcomes deposited in PubChem by several laboratories.
PfG6PD inh: PfG6PD (Plasmodium falciparum) enzyme inhibition; actives 0.78% (n = 350,000); inhibition, % at 20 µM; AID 504690; PfGluPho enzyme, NADPH resazurin-diaphorase fluorescence;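 active = inhibition reaching at least a set limit at 20 µM in the primary screen, cut at about 59% in these data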;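 also: 0% = DMSO wells with substrate and 100% = DMSO wells lacking glucose-6-phosphate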
CXCR6 inh: blocks human CXCR6 beta-arrestin recruitment | O00574 | actives 0.36% (n = 360,000) | inhibition, % at 20 µM | CHO-K1 PathHunter CXCR6 beta-arrestin, luminescence; in the data active = inhibition above about 34%, passing the limit was not always enough;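 also: antagonist mode with CXCL16 agonist at 10 nM final; 0% = 10 nM CXCL16 with DMSO and 100% = unstimulated wells without agonist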
Target sequence (O00574 whole entry, looked up): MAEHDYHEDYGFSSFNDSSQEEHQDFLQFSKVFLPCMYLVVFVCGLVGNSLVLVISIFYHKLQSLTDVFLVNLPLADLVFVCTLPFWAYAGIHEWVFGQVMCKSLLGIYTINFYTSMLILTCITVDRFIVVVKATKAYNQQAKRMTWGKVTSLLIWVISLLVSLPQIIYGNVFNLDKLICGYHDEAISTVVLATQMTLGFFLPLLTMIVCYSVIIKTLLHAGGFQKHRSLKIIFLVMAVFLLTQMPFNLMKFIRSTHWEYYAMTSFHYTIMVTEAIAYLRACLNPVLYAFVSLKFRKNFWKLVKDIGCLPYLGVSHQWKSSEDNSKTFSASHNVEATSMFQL
APJ antag: blocks the human apelin receptor APJ; inhibition, % at 20 µM; P35414; AID 2521; CHO-K1 APJ beta-arrestin complementation, luminescence; actives 0.32% (n = 330,000);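 active = inhibition above about 40% at 20 µM, limit read from the data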;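 also: cells challenged with 10 nM apelin-13 agonist together with compound; plate controls were apelin-13 plus DMSO wells for no effect and DMSO wells lacking apelin-13 for full effect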
APJ agonist: agonists of human APJ apelin receptor; CHO-K1 APJ PathHunter beta-arrestin, luminescence; 0% DMSO wells, 100% apelin; actives 0.11% (n = 330,000); AID 2520; activation, % at 20 µM;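 active = activation more than six SD over the plate average, tested at 20 µM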;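 also: 0% = DMSO alone and 100% = apelin-13 at 10 nM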
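Test system: CHO-K1 APJ beta-arrestin complementation cell line | Compound: Single test compound dose, 20 µM final, 1% DMSO | Incubation: Compound 90 min 25 °C, reagent 1 h | Measured by: beta-gal luminescence | Read-out basis: APJ–arrestin association signal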
CCR6 antagonist: antagonists of human CCR6 receptor | P51684 | CHO-K1 CCR6 PathHunter beta-arrestin, luminescence, CCL20-stimulated | inhibition, % at 20 µM | actives 0.49% (n = 340,000) | AID 493098;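 active = compounds whose inhibition of the agonist-driven luminescence signal at 20 µM reaches about 50%, limit read from the data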;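 also: cells stimulated with CCL20 at 14 nM final; plate controls were DMSO with CCL20 for no effect and DMSO without agonist for full effect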
B2AR ag: agonists of human beta-2 adrenergic receptor inducing internalization. Am2.2-beta2AR cells, FAP receptor internalization, flow cytometry. response, % (test concentration not listed). actives 0.43% (n = 340,000);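 active = response above a set limit, near 3 SD of response in nonfluorescent compounds, cut at about 42% in these data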
Target sequence (P07550 whole entry, looked up): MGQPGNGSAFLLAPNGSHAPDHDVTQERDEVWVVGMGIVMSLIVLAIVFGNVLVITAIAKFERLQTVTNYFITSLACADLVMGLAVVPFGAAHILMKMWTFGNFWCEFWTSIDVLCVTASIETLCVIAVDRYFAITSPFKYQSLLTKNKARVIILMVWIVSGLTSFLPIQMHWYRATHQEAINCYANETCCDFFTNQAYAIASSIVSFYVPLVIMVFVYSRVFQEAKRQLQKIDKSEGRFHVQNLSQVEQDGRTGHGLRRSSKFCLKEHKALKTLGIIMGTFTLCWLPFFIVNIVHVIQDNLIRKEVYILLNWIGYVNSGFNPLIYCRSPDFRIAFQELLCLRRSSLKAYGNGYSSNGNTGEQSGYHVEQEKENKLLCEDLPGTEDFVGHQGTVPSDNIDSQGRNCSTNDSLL
PfG6PD confirm: PfG6PD inhibition, single-dose confirmed. shares compounds with PfG6PD inh. recombinant PfGluPho, NADPH-diaphorase-resazurin fluorescence. inhibition, % at 20 µM. actives 34% (n = 2,400). AID 504753;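 active = inhibition of at least 50% at 20 µM in any single replicate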;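 also: 0% = DMSO with substrate and 100% = DMSO lacking glucose-6-phosphate substrate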
Diaphorase 10uM: diaphorase inhibition or oxidation at 10 uM NADPH | shares compounds with PfG6PD inh | diaphorase-coupled resazurin reduction, fluorescence, NADPH 10 uM | inhibition, % at 20 µM | actives 39% (n = 820);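 active = average inhibition reaching 50% or more with the compound at 20 µM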;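 also: resorufin red fluorescence formed as diaphorase reduces resazurin using NADPH; 0% = DMSO with enzyme and 100% = DMSO without enzyme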
Diaph ctr 30uM: inhibits diaphorase or oxidizes, flagging false PfG6PD hits; shares compounds with PfG6PD inh; inhibition, % at 20 µM; actives 29% (n = 820); AID 504863; Diaphorase/resazurin coupled assay, resorufin fluorescence, 30 uM NADPH;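 active = inhibition averaging 50% or more, tested at 20 µM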;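 also: 0% = DMSO with enzyme and 100% = DMSO wells lacking diaphorase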
The depositor's hits bear a star; / = no result given. Rows were chosen to be rich in hits. Some 1.7% of all compounds tested hit in one or more screens of this group.

SMILES | PfG6PD inh | CXCR6 inh | APJ antag | APJ agonist | CCR6 antagonist | B2AR ag | PfG6PD confirm | Diaphorase 10uM | Diaph ctr 30uM
COc1cc(Cc2ccc(N)c(OC)c2)ccc1N | 14.2 | -3.8 | -4.5 | 1.5 | -4.4 | 13.2 | / | / | /
CCOC(=O)c1c(NC(=O)C(Sc2ccccc2)c2ccccc2)sc(C(N)=O)c1C (stereo unspecified) | 61.1* | 15.1 | -10.8 | -2.3 | -15.3 | -3.8 | 1.9 | / | /
Nc1ccc(S(=O)(=O)c2cc(O)c3ccccc3c2O)cc1 | 103.3* | 14.0 | / | / | 36.8 | 2.6 | 70.0* | 32.7 | 18.5
Cc1c(Cl)cccc1NC(=O)C1Cc2ccccc2CN1C(=O)c1ccccc1 (stereo unspecified) | 80.7* | 7.7 | 3.3 | -12.6 | 16.1 | 0.1 | 35.9 | / | /
O=C(Nc1ccccc1N1CCOCC1)c1ccccc1[N+](=O)[O-] | -21.8 | 2.7 | -25.2 | 0.2 | 15.6 | 5.8 | / | / | /
O=C(Nc1cccc(S(=O)(=O)Nc2ccccc2F)c1)c1ccc2ccccc2n1 | 75.5* | 2.9 | 9.4 | -0.9 | -3.9 | 11.6 | 49.1 | / | /
c1ccc(OCCN2CCN(Cc3nc(-c4ccc5c(c4)OCO5)no3)CC2)cc1 | -1.4 | -0.8 | 1.3 | 1.0 | 9.8 | 0.7 | / | / | /
COc1ccc(NC(=O)c2oc3ccccc3c2CSC)cn1 | 73.0* | 0.5 | 4.2 | -0.2 | 9.8 | 23.2 | 29.4 | / | /
O=Nc1c(O)ccc2cc(S(=O)(=O)O)ccc12 | 101.8* | 2.4 | / | / | -9.5 | -4.7 | 89.8* | 75.8* | 73.4*
Cc1cc(C)c(C#N)c(=N)o1 | 66.5* | 6.2 | -4.4 | -2.4 | 1.9 | 1.3 | 46.9 | / | /
C/C(Cn1nnc([N+](=O)[O-])n1)=N\NC(=O)c1ccc(O)cc1 | 71.4* | -16.5 | -84.9 | 5.5 | -14.1 | 0.6 | 53.5* | 27.0 | 26.7
O=C(CSc1nc2cc([N+](=O)[O-])ccc2n1-c1ccccc1)NCc1ccc2c(c1)OCO2 | 67.5* | -2.9 | 14.5 | -3.5 | 3.9 | 1.1 | -6.0 | / | /
O=C(Nc1ccc(N2CCCCC2)c(Cl)c1)c1ccc2c(c1)OCCO2 | 99.0* | -7.7 | 9.0 | -0.8 | 2.4 | 9.4 | -5.9 | / | /
O=C(O)CCCCCN1C(=O)/C(=C/c2cn(-c3ccccc3)nc2-c2cccs2)SC1=S | -18.8 | 16.1 | / | / | 12.9 | 11.0 | / | / | /
COc1cc(N(C)C)ccc1C=c1c2ccccc2n2c1cc(-c1ccccc1)[n+]2C | 83.0* | 60.0* | / | / | 64.7* | -68.8 | 76.0* | 14.4 | 10.8
Nc1nc(=S)c2[nH]c(=S)[nH]c2[nH]1 | 67.2* | 0.9 | / | / | -6.8 | -0.8 | 20.6 | / | /
O=C(NCCCN1CCC(Cc2ccccc2)CC1)c1ccc(CS(=O)c2ccccc2Cl)o1 (stereo unspecified) | -3.0 | 11.4 | / | / | / | / | / | / | /
COC(=O)c1ccc(NCc2cc(O)ccc2O)cc1O | 28.4 | 0.0 | / | / | 20.6 | 13.0 | / | / | /
Nc1ccc(Cc2ccc(N)c(O)c2)cc1O | 71.9* | -6.4 | / | / | -7.3 | 3.3 | 45.5 | / | /
CC(=O)OCCNc1cc(N2CCN(C)CC2)c2noc3c2c1C(=O)c1ccccc1-3 | 84.7* | 15.0 | / | / | 44.3 | -65.7 | -26.3 | / | /
CCOC(=O)c1c(N)sn(-c2ccccc2C)c1=S | 73.2* | 17.9 | 30.7 | 0.6 | 6.8 | -6.1 | 35.8 | / | /
CC(=O)Nc1cccc(C(=O)/C=C/c2ccc(/C=C/C(=O)c3cccc(NC(C)=O)c3)cc2)c1 | / | / | -7.1 | 0.7 | / | / | / | / | /
CCOc1ccc(S(=O)(=O)Nc2cc(SCC(=O)O)c(O)c3ccccc23)cc1 | 103.7* | 3.0 | / | / | 10.5 | 1.3 | 97.5* | 46.0 | 32.1
COc1ccc(/C=C2\SC(c3ccc(C)cc3)=NC2=O)cc1OC | 55.8 | 7.6 | -11.4 | 3.2 | 8.4 | -12.8 | / | / | /
COc1ccc2c(c1)c(C(=O)N/N=C/c1cccc(Br)c1)c(C)n2C | 115.2* | 10.1 | 34.6 | -5.3 | 18.4 | 6.2 | 87.2* | 87.8* | 64.6*
SMILES | PfG6PD inh | CXCR6 inh | APJ antag | APJ agonist | CCR6 antagonist | B2AR ag | PfG6PD confirm | Diaphorase 10uM | Diaph ctr 30uM
CN(C)c1ccc2cc(S(=O)(=O)O)cc(O)c2c1 | 49.9 | -13.3 | / | / | -22.5 | -4.2 | / | / | /
Cn1c(NN)nc2sc3c(c2c1=O)CC(C)(C)OC3 | 64.5* | -2.3 | 3.9 | -5.8 | 29.1 | -5.6 | 33.6 | / | /
O=C(NC1CCCCC1)c1cc(S(=O)(=O)N2CCCCC2)ccc1N1CCOCC1 | 1.3 | 3.6 | 19.0 | -2.0 | 13.2 | 9.4 | / | / | /
CC1(c2nnnn2-c2ccc3c(c2)OCCO3)CCC(=O)N1CC(F)(F)F (stereo unspecified) | / | -7.6 | / | / | / | / | / | / | /
CCCCOc1ccc(Cc2n[nH]c(=S)n2N)cc1 | 61.3* | -7.2 | 13.6 | 0.6 | 6.5 | -6.0 | 50.4* | -20.3 | -17.1
Cc1ccc(C(=O)Nc2ccc(Br)c(C(F)(F)F)c2)cc1 | 68.5* | -4.7 | -20.1 | 1.2 | 16.8 | 8.7 | 9.4 | / | /
NS(=O)(=O)c1ccc(Nc2nc(-c3ccc(O)cc3)cs2)cc1 | 70.0* | -13.1 | -16.6 | 3.9 | 8.2 | 5.2 | 10.9 | / | /
CC[n+]1c(C)sc2c3ccsc3ccc21 | 69.8* | -1.9 | -8.8 | 0.0 | -7.9 | 9.6 | 26.9 | / | /
COc1ccccc1CCC(=O)Nc1cccc(S(=O)(=O)N2CCOCC2)c1 | -0.1 | 1.6 | 8.9 | -5.2 | 0.6 | 0.2 | / | / | /
COc1ccc(NC(=O)CSc2nnc(-c3cccc(O)c3)o2)cc1 | 80.2* | -1.6 | 1.5 | 2.4 | -0.1 | 1.6 | 38.5 | / | /
COc1cc(NCCCn2cnc3c(OCc4ccccc4)ncnc32)cc(OC)c1OC | 80.2* | -3.4 | / | / | -8.5 | 2.4 | 67.3* | -14.2 | -22.8
CCCCNc1c(-c2cccc(-c3cc(C(C)=O)cs3)c2)nc2ccc(C)cn12 | 66.6* | -18.9 | -66.6 | 12.3 | 6.4 | 29.2 | 13.2 | / | /
O=C(Nc1cccnc1)c1cccc(S(=O)(=O)Nc2ccccc2F)c1 | 2.9 | 9.6 | 6.1 | -3.2 | 2.1 | 10.2 | / | / | /
COc1ccc2nc3cc(Cl)ccc3c(C#N)c2c1 | 3.4 | 0.9 | -29.0 | 5.2 | 8.4 | -0.3 | / | / | /
